Experimental data taken from PMC6435016 (Biophysics and Physicobiology, 2019).

What was measured:
[1] = test system: CD28 (biotinylated 41-residue phosphopeptide corresponding to cytoplasmic region of CD28); assay: SPR binding to immobilized CD28 cytoplasmic phosphopeptide; details: 25°C
[2] = test system: intracellular tail of inducible T-cell co-stimulator; assay: SPR binding to intracellular tail of inducible T-cell co-stimulator; details: data not shown
[3] = CD thermal stability / transition curve at 222 nm; type: physicochemical; details: following dissociation of the dimer
In short: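 Human Grb2 SH2 (residues 60–152) expressed as GST fusion in E. coli BL21(DE3); monomer and dimer split by gel filtration. 0.04 mg mL⁻¹ in PBS pH 7.4, 1.0 cm cell; 222 nm signal heated 20–80°C at 1.0°C min⁻¹. Tm from two-state fit, zero heat-capacity change. Samples heated to 50°C, cooled to 20°C, then rerun by far-UV CD and SEC (PBS, 280 nm).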

[4] = SEC analysis of monomer/dimer state; type: physicochemical; details: data not shown
[5] = fluorescence and SEC; similar to Grb2 SH2 dimer dissociating at 40–45°C; ref [39]; cited from earlier work

W121S: Grb2 SH2 mutant, Trp121 replaced by Ser, by site-directed mutagenesis
ability to bind to CD28 ([1]; monomer and dimer of W121S at 800, 1600, 3200, 6400 nM): loses the ability to bind to CD28
binding to intracellular tail of inducible T-cell co-stimulator [2]: could not bind

monomer: SH2 domain of human Grb2 (residues 60–152), monomer fraction purified by gel filtration
Ka,kin ([1]; association constant calculated from the two kinetic rate constants): 117000 M⁻¹
temperature of denaturation of monomer [3]: around 60 °C

B1: Gads SH2: SH2 domain of Grb2-related adaptor downstream of Shc (Gads) (protein)
chain: WFHEGLSRHQAENLLMGKEVGFFIIRASQSSPGDFSISVRHEDDVQHFKVMRDNKGNYFLWTEKFPSLNKLVDYYRTNSISRQKQIFLRDRT
oligomeric state [4]: exists as a monomer with a small population of dimers
thermal transition (dimer to monomer) [5]: A similar transition was recently reported
